According to ChEMBL document CHEMBL4431376, “CZ415, a Highly Selective mTOR Inhibitor Showing in Vivo Efficacy in a Collagen Induced Arthritis Model” (ACS Med Chem Lett, 2016):

What was measured:
[1] = Volume of distribution at steady state in Sprague-Dawley rat at 1 mg/kg, iv as bolus dose or 3 mg/kg, po administered through gavage measured up to 8 hrs by LC-MS/MS analysis; format: ADME, organism-based; settings: in vivo, read-out: Vdss
Method in brief: (§1)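 Rats (n = 3 per route) given a 1 mg/kg intravenous bolus or 3 mg/kg as an oral solution. Vehicle was 5% DMSO/95% (10% Kleptose). Plasma concentration was followed over time to derive PK parameters and oral bioavailability. Clearance was also expressed relative to liver blood flow.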

[2] = tested on: Mus musculus; test: Time duration for free plasma concentration stays above invitro EC50 for human whole blood in DBA/1 OlaHsd mouse immunized with bovine type2 collagen in Freund's complete adjuvant at 10 mg/kg, po bid administered starting on day 22 post immunization measured on day 31 post immunization; format: ADME, organism-based; settings: in vivo
Method in brief: (§2)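 Blood drug levels were measured on study day 31 in CIA mice dosed at 10 mg/kg PO bid (n = 10), with vehicle 5% DMSO/95% (10% kleptose). AUC and Cmax were derived from these levels. Time above EC50 was judged against the human whole-blood IFNγ assay EC50 and the anti-CD3 mouse PK/PD EC50.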

[3] = target: T1, Cytochrome P450 1A (Homo sapiens, UniProt P04798+P05177); test: Inhibition of CYP1A in human liver microsomes
T1 sequence (P04798 whole entry): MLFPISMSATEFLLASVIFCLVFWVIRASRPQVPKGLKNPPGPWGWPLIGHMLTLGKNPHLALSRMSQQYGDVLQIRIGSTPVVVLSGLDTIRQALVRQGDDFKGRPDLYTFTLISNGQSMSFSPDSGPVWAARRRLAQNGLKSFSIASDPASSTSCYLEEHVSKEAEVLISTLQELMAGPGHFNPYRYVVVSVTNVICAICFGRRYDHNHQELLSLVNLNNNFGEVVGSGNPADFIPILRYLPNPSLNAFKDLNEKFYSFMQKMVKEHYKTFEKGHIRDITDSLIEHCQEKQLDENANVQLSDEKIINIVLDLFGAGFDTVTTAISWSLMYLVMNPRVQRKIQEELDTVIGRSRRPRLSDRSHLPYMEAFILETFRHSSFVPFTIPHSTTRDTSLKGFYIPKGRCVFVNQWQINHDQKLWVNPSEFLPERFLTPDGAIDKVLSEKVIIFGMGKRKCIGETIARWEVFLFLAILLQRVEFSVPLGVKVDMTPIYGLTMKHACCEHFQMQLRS
T1 sequence (P05177 whole entry): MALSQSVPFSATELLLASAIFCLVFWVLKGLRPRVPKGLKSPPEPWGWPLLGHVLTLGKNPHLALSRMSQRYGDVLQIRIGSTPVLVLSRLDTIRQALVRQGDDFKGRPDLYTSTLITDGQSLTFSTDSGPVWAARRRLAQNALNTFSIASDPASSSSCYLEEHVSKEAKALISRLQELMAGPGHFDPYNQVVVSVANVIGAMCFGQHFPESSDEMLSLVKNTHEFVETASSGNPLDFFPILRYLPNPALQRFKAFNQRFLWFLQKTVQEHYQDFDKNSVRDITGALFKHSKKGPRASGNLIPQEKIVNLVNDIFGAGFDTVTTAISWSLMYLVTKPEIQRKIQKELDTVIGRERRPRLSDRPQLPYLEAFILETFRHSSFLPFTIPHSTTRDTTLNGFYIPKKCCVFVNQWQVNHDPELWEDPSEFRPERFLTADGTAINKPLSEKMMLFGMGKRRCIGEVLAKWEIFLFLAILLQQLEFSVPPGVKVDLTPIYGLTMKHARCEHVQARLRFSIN

[4] = Mutagenicity in Salmonella typhimurium by Ames test; format: toxicity; settings: salmonella enterica subsp. enterica serovar typhimurium
[5] = Toxicity in DBA/1 OlaHsd mouse immunized with bovine type2 collagen in Freund's complete adjuvant assessed as body weight loss at 10 mg/kg, po bid administered starting on day 22 post immunization measured on day 26 post immunization; format: organism-based; settings: in vivo
Method in brief: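 Semiestablished CIA design. Mice received bovine type II collagen at day 0 with a boost at day 21. Dosing at 10 mg/kg PO bid ran from day 22 to day 34, in 5% DMSO/95% (10% kleptose), n = 10 per group; normal controls n = 4. Paws were scored daily for erythema and swelling (0–5), summarized as AUC. Body weight was tracked over time.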

[6] = Cmax in Sprague-Dawley rat at 1 mg/kg, iv as bolus dose by LC-MS/MS analysis; format: ADME, organism-based; design: dose 1 mg/kg, route intravenous; settings: in vivo; method in brief: as §1
[7] = AUC (0 to infinity) in Sprague-Dawley rat at 1 mg/kg, iv as bolus dose by LC-MS/MS analysis; format: ADME, organism-based; design: dose 1 mg/kg, route intravenous, time infinity; settings: in vivo; method in brief: as §1
[8] = Distribution coefficient, logD of compound at pH 7.4; format: physicochemical; settings: octanol/water
Method in brief: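 logD measured at pH 7.4. Kinetic solubility measured by CLND. Solubility also measured in FaSSIF and FeSSIF biorelevant media.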

[9] = Tmax in Sprague-Dawley rat at 3 mg/kg, po administered through gavage by LC-MS/MS analysis; format: ADME, organism-based; settings: in vivo; method in brief: as §1
[10] = Cmax in DBA/1 OlaHsd mouse immunized with bovine type2 collagen in Freund's complete adjuvant at 10 mg/kg, po bid administered starting on day 22 post immunization measured on day 31 post immunization; format: ADME, organism-based; design: dose 10 mg/kg, route oral; settings: in vivo; method in brief: as §2
[11] = target: Cytochrome P450 2D6 (Homo sapiens, UniProt P10635); test: Inhibition of CYP2D6 in human liver microsomes; format: ADME
[12] = Intrinsic clearance in pooled cryopreserved human hepatocytes at 1 uM incubated up to 90 mins by LC-MS/MS analysis; format: ADME, cell-based, Hepatocyte; settings: 1.5 h
Method in brief: (§3)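 Metabolic stability was assessed in liver microsomes (rat, dog, human) and hepatocytes (dog, human). Intrinsic clearance was calculated as μL/min/g liver.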

[13] = AUC (0 to infinity) in Sprague-Dawley rat at 3 mg/kg, po administered through gavage by LC-MS/MS analysis; format: ADME, organism-based; design: dose 3 mg/kg, route oral, time infinity; settings: in vivo; method in brief: as §1
[14] = tested on: Lymphoma cell line; test: Genotoxicity in mouse lymphoma cells in absence of rat liver S9 fraction; format: toxicity, cell-based
[15] = Mean residence time in Sprague-Dawley rat at 1 mg/kg, iv as bolus dose or 3 mg/kg, po administered through gavage by LC-MS/MS analysis; format: ADME, organism-based; settings: in vivo; method in brief: as §1
[16] = target: Cytochrome P450 3A4 (Homo sapiens, UniProt P08684); test: Induction of CYP3A4 in […] at 10 uM; format: ADME
Method in brief: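 CYP3A4 induction tested at 10 μM. Time-dependent inhibition of CYP3A4 tested at up to 50 μM.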

[17] = Intrinsic clearance in pooled cryopreserved dog hepatocytes at 1 uM incubated up to 90 mins by LC-MS/MS analysis; format: ADME, cell-based, Canis lupus familiaris, Hepatocyte; settings: 1.5 h; method in brief: as §3
[18] = target: Cytochrome P450 2C19 (Homo sapiens, UniProt P33261); test: Inhibition of CYP2C19 in human liver microsomes; format: ADME
[19] = target: Cytochrome P450 2C9 (Homo sapiens, UniProt P11712); test: Inhibition of CYP2C9 in human liver microsomes; format: ADME
[20] = Apparent permeability from basolateral to apical side in human CaCo2 cells; format: ADME, cell-based; settings: Caco-2
Method in brief: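 Caco-2 monolayer permeability, measured as Papp in the apical-to-basolateral and basolateral-to-apical directions.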

[21] = Intrinsic clearance in pooled dog liver microsomes at 1 uM incubated up to 40 mins in presence of NADPH by LC-MS/MS analysis; format: ADME, Canis lupus familiaris, Microsome; method in brief: as §3
[22] = Protein binding in human plasma; format: ADME, cell-free; settings: read-out: PPB (converted)
Method in brief: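 Plasma protein binding was determined in rat, mouse and human plasma, expressed as % bound.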

Sequence of Cytochrome P450 2C19 (P33261 whole entry): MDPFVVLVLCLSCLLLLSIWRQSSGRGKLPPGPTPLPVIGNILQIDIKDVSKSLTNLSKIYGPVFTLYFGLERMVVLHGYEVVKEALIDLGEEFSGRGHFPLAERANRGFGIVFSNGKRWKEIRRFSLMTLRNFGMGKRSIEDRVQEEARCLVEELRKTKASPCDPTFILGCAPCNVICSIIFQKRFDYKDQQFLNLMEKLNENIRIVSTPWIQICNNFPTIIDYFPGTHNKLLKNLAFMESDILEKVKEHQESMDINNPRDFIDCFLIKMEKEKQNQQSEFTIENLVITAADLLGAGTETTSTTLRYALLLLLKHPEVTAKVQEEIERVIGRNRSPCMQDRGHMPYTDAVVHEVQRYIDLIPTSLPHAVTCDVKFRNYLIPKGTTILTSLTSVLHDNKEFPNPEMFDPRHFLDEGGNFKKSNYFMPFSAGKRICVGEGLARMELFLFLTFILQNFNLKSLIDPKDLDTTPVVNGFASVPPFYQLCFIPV
Sequence of Cytochrome P450 3A4 (P08684 whole entry): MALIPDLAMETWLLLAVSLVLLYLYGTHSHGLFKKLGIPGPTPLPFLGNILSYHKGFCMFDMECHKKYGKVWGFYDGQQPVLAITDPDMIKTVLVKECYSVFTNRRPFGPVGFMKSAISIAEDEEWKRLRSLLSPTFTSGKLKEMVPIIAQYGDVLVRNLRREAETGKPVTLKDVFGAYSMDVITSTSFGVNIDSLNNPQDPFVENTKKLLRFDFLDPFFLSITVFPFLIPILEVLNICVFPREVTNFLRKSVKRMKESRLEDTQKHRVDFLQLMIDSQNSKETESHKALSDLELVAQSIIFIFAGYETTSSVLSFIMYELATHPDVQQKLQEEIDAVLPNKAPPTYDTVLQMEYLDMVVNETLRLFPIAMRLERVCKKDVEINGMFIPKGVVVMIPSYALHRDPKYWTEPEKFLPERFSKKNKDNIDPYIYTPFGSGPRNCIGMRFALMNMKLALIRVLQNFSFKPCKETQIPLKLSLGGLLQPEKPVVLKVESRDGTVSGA
Sequence of Cytochrome P450 2D6 (P10635 whole entry): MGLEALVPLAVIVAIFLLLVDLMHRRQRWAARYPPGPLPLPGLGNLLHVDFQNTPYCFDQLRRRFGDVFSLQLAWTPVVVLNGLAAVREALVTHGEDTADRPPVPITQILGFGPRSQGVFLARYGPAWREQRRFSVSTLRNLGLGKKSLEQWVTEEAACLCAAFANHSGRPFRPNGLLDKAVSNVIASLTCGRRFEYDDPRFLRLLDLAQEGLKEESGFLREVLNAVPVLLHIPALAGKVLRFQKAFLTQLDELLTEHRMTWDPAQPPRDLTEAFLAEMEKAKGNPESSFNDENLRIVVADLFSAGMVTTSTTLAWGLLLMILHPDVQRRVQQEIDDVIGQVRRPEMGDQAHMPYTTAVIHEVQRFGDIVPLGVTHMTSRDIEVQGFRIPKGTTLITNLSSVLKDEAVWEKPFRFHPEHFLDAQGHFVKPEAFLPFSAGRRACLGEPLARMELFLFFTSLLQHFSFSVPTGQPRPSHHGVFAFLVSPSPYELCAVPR
Sequence of Cytochrome P450 2C9 (P11712 whole entry): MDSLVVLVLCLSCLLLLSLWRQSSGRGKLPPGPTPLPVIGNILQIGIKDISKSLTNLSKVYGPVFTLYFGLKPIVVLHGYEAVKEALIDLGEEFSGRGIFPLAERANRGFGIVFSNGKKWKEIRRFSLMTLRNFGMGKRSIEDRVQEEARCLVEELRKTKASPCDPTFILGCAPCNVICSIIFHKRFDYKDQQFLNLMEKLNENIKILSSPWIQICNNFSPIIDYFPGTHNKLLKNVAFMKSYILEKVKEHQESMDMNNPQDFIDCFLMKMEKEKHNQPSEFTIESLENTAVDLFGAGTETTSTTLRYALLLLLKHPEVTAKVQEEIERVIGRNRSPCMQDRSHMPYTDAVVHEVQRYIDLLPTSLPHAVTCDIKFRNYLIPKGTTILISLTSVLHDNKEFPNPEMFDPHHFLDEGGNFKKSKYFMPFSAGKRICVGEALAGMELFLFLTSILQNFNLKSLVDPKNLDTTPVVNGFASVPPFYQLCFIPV

For `CCNC(=O)Nc1ccc(-c2nc(N3CCOC[C@@H]3C)c3c(n2)C(C)(C)S(=O)(=O)C3)cc1`, the Vd [1] was 3.1 L/kg, the Time [2] was “<= 8 hr” and the “inhibition (INH)” value [3] was “Not Active”. The Activity [4] was “Non-Toxic”, the Activity [5] was “Non-Toxic” and the Cmax [6] was 710 nM. The AUC(0-inf) [7] was 0.76 µM·h, the logD [8] was 4.31 and the Tmax [9] was 30 min. The Cmax [10] was 1700 nM, the “inhibition (INH)” value [11] was “Not Active” and the CLH [12] was “<= 0.5 microL/min/g”. The AUC(0-inf) [13] was 1 µM·h, the Activity [14] was “Non-Toxic” and the MRT [15] was 66 min. For the same compound, the Activity [16] was “Not Active”, the CLH [17] was under 0.8 µL/min/g and the “inhibition (INH)” value [18] was “Not Active”. For the same compound, the “inhibition (INH)” value [19] was “Not Active”, the Papp B→A [20] was 0.102 ×10⁻⁶ cm/s and the CLH [21] was under 1.1 µL/min/g. The fraction unbound [22] was 0.19.
